Screening data from PubChem.
RGS4 act: RGS4 potentiators or activators, primary screen, cell-based, HEK293 M3R inducible RGS4, calcium flux | B-score at 10 µM | carbachol calcium flux Fluo4; stronger effect = lower value | 0.92% of 310,000 active;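 active = B-score of the integrated calcium signal more than 4 SD below the library mean, with starting fluorescence not abnormally high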;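 also: negative B-score means reduced calcium response which marks RGS4 activation or potentiation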
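Material: Inducible-RGS4 HEK293 cells carrying M3 receptor; also added: carbachol at ECmax as muscarinic agonist stimulus; incubation: compound preincubation 20 min at room temperature before agonist; signal: Fluo4-AM (2 µM) calcium-flux fluorescence, kinetic read; measure: integrated calcium ratio converted to B score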
MrgX1 antag: antagonists of human MrgX1 receptor, primary screen, HEK293 cells, Fluo-4 calcium flux; Mas-related G-protein coupled receptor member X1 (Homo sapiens), Q96LB2; BAM8-22 antagonism; stronger effect = lower value; B-score at 10 µM; 1.3% of 310,000 active; AID 588676, 2011;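 active = calcium-response B-score plate-corrected more than 3 library SD below zero, starting fluorescence within 5 deviations, no agonist response on first addition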;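 also: peak minus trough fluorescence over baseline after final BAM8-22 challenge near maximal dose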
Target sequence (Q96LB2 whole entry, looked up): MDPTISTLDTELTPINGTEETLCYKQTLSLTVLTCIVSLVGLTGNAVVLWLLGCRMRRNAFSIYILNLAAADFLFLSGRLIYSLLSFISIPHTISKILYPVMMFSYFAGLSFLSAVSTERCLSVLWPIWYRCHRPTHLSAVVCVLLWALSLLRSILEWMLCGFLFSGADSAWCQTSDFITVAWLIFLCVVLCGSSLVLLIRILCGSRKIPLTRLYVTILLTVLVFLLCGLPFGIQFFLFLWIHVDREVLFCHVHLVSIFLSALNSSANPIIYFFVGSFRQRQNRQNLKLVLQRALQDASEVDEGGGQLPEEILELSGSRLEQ
RGS4 inh: RGS4 inhibitors, primary screen, cell-based, HEK293 M3R inducible RGS4, calcium flux | Regulator of G-protein signaling 4 (Homo sapiens), P49798 | Fluo-4 calcium flux; stronger effect = higher value; triggered by carbachol at its EC20 | B-score at 10 µM | 0.45% of 310,000 active | AID 463165, 2010;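 active = B-score, a plate-corrected calcium signal, over three deviations above library mean, with baseline fluorescence within five deviations of library mean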;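 also: RGS4 expression induced by doxycycline in cells with stable M3 receptor; B-score is computed from the integrated fluorescence ratio over baseline after carbachol; higher B-score means a larger calcium signal and so more RGS4 inhibition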
Target sequence (P49798 whole entry, looked up): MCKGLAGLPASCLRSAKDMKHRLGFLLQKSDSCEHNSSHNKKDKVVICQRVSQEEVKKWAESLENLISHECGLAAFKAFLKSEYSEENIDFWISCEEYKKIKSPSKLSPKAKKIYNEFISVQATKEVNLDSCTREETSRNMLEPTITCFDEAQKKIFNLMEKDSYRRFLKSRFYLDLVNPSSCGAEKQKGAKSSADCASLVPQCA
MrgX1 allo act: positive allosteric modulators of MrgX1, primary screen, HEK293 cells, Fluo-4 calcium flux. Mas-related G-protein coupled receptor member X1 (Homo sapiens), Q96LB2. FDSS; stronger effect = higher value. B-score at 10 µM. 0.63% of 310,000 active. AID 588675, 2011;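 active = plate-corrected calcium response at least 3 library SD above typical, normal starting fluorescence, not activating the receptor alone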;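 also: compound read alongside a low EC10 to EC30 dose of BAM8-22 agonist; peak minus trough fluorescence over baseline measured at the second addition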
MrgX1 ag: agonists of human MrgX1 receptor, primary screen, HEK293 cells, Fluo-4 calcium flux; Mas-related G-protein coupled receptor member X1 (Homo sapiens), Q96LB2; Fluo-4 calcium fluorescence, agonist mode; stronger effect = higher value; B-score at 10 µM; 0.44% of 310,000 active;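 active = calcium response B-score plate-corrected fluorescence ratio at least 3 library SD, with starting fluorescence B-score inside 5 SD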
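Material: MrgX1-expressing HEK293 cells; input: 15,000 cells per well; doses: test compound given as first of three sequential additions; schedule: overnight plating before 1 h dye loading; technique: Fluo-4 NW calcium-flux fluorescence, kinetic read; evaluation: baseline-normalised fluorescence change ratio, B-scored; control set: plate-wise positive and negative controls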
Numbers without * were called inactive; i = inactive; . = no result given; ! = not confirmed by another sample. This is a sample that favours compounds with a hit; in the whole collection about 3.5% have one here.

SMILES	RGS4 act	MrgX1 antag	RGS4 inh	MrgX1 allo act	MrgX1 ag
FC(F)(F)c1ccc(Cl)c(-n2c(-c3cc(C4CC4)[nH]n3)n[nH]c2=S)c1	i	i	i	i	i
Cc1ccc(C(=O)Sc2cccccc2=O)cc1	i	i	i	i	49*
COC(=O)c1ccc(C(=O)N(CCN(C)C)c2nc3c(Cl)cccc3s2)cc1	i	i	i	i	i
CN(C)CCCNC(=O)N1c2ccccc2C=Cc2ccccc21	-7.2*	i	i	i	i
Cc1ccc(-c2csc(=Nc3cccnc3)n2CCCN2CCCC2=O)cc1C	i	i	i	i	i
CC[N+](CC)(CC)C/C(N)=N/O	i	-6.1*	i	i	i
CCOC(=O)/C(C#N)=N/Nc1ccc(S(=O)(=O)N2CCc3ccccc32)cc1	i	-4.5*	i	i	i
Cc1c(O)ccc(/C=N/Nc2nc(-c3cccnc3)nc3ccccc23)c1O	-8.1*	i	i	i	i
COc1ccc(OC)c(/C=C2\Oc3cc(OCC(=O)N4CC(O)C[C@H]4C(=O)O)ccc3C2=O)c1 (some centres not stated)	i	i	i	14*	i
CC1CC(=O)N(CC(=O)NC2CCCCC2)c2ccccc2S1 (configuration not stated)	i	i	i	i	i
COc1ccc(C(=O)COC(=O)CCc2nc3ccccc3[nH]c2=O)cc1Br	i	i	i	i	i
CC(Oc1ccc2cc(-c3ccccc3)c(=O)oc2c1)C(=O)NCC1CCC(C(=O)O)CC1 (configuration not stated)	i	i	i	i	i
NC1=NC(=O)/C(=C/c2ccc(-c3ccc(S(N)(=O)=O)cc3)o2)S1	i	-4.7*	i	i	i
O=c1cc(-c2ccc(O)c(O)c2)oc2cc(O)cc(O)c12	i	i	i	i	i
CCSCc1nnc(SCC(=O)Nc2nccs2)n1CC	i	i	i	i	i
COc1ccc(C2C=C(c3ccccc3)Nc3ncnn32)cc1 (configuration not stated)	i	i	i	10*	i
O=C(CSc1nc(C2CC2)nc2c1cnn2-c1ccccc1)Nc1c[nH]c(=O)[nH]c1=O	i	i	i	i	i
O=C(c1ccc(=O)n(Cc2ccc(Cl)c(Cl)c2)c1)N1CCOCC1	i	-7.4*	i	i	i
O=C(Cn1c(=O)n(-c2ccccc2)c(=O)n1CC(=O)N1CCCCC1)N1CCCCC1	i	i	i	i	36*
COc1ccc(-c2nnc(SCc3ccccn3)n2C)cc1	i	i	i	i	i
O=C(c1cc2ccccc2o1)N1CCN(c2ccccn2)CC1	i	i	i	i	i
COc1cc(NC(=O)NCC2CCN(Cc3ccccc3C)CC2)cc(OC)c1OC	-7*	i	i	i	i
N#CC1=C(N)SC(N)=C(C#N)C1c1cccc(Oc2ccccc2)c1	i	-6.5*	i	i	i
COc1cc(/C=C/c2[nH]c(=O)[nH]c(=O)c2[N+](=O)[O-])ccc1OCCC(C)C	i	i	i	i	i
NC(=S)N/N=C/c1ccc2cccc(OCc3ccccc3)c2n1	i	i	i	i	i
SMILES	RGS4 act	MrgX1 antag	RGS4 inh	MrgX1 allo act	MrgX1 ag
COc1ccc(CNC(=O)CN(C(=O)c2snc(C(N)=O)c2N)c2ccccc2F)cc1	i	i	i	6.5*	i
Cc1cc(C(=O)N/N=C/c2cccs2)no1	i	i	i	i	28*
CCN(CC)Cc1c(C(=O)N/N=C/c2c(Cl)cccc2Cl)nnn1-c1nonc1N	i	i	i	i	i
CC[N+](C)(CC)CCC/C(=N/O)C(O)(c1ccccc1)c1ccccc1	-9.7*	i	i	i	i
Cc1nn(-c2ccccc2)c(N2CCCC2)c1/C=N/Nc1ccc(S(=O)(=O)Nc2ccccc2)cc1[N+](=O)[O-]	i	-5.1*	i	i	i
CCOC(=O)c1nc(S(C)(=O)=O)ncc1Cl	i	i	i	i	43*
COC(=O)C(C)Sc1nc2c(cnn2-c2ccc(F)cc2)c(=O)[nH]1 (configuration not stated)	i	i	i	i	i
CC(=O)Nc1ccc2c(c1)CCCC2	i	i	i	i	i
Cn1cc(CNCc2cn(C)nc2-c2ccc(C3CCCCC3)cc2)cn1	i	i	i	i	i
CS(=O)(=O)N1CC(C(=O)O)Oc2ccc(CC(=O)O)cc21 (configuration not stated)	i	i	i	i	i
NS(=O)(=O)c1ccc(CCNCc2ccccc2OCc2ccc(Cl)cc2)cc1	i	-7.2*	i	i	i
Cc1c(C(=O)N2CCOCC2)c(S(=O)(=O)Nc2cccc(C#N)c2)c(C)n1C	i	i	i	i	i
Cc1ccc(C(=O)/C=C/c2ccccc2)o1	i	i	i	i	28*
O=C1CCC(=O)N1CCSC(=S)N1CCSCC1	i	i	i	i	i
COc1ccc(OC)c(NC(=O)COC(=O)CCCN2C(=O)c3ccccc3C2=O)c1	i	-9*	i	i	i
COc1ccc(OC)c(C2C(C(C)=O)=C(C)Nc3ncnn32)c1 (configuration not stated)	i	i	i	i	i
COc1ccc2c(c1)C(=O)N(c1ccc(C)cc1)C(=O)C2	i	-4.8*	i	i	i
Cn1nnnc1Sc1c(Cl)cccc1[N+](=O)[O-]	i	-5.6*	i	i	i
O=C(CCC(=O)N1CCN(c2ccc(O)cc2)CC1)c1ccc(Br)cc1	i	i	i	i	i
CCc1ccc2oc(-c3ccc(OC)cc3)cc(=Nc3c(C)n(C)n(-c4ccccc4)c3=O)c2c1	-7.4*	i	i	i	i
